Experimental findings from ChEMBL document CHEMBL1146134, “Synthesis and antifungal activity of 6-hydroxycinnolines” (2006) are described below.

Each structure is given as a SMILES string. In brackets after ≈: the same amount, converted by molar mass. Bounds are passed on as bounds.

What all share (format): functional
The subject of one experiment is Aspergillus niger. The experiment can be described thus: Antifungal activity against Aspergillus niger KCTC 1231. Put shortly: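 MIC by twofold serial dilution in modified Sabouraud dextrose broth, with roughly 1 × 10⁵ cells/mL inoculum. Final test concentrations ranged 0.2 to 100. Plates held at 37 °C and read after 2 days. 5-Fluorocytosine served as reference agent.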

Another experiment concerns Pichia kudriavzevii. Description: Antifungal activity against Candida krusei KCCM 11655. An outline of the steps:
(§1)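 Twofold broth dilution MIC in modified Sabouraud dextrose broth. Inoculum approximately 1 × 10⁵ cells/mL. Final agent concentrations ranged 0.2 to 100. Incubated at 37 °C and read after 1 day. MIC determined against 5-fluorocytosine as standard.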

The subject of another experiment is Cryptococcus neoformans. The experiment can be described thus: Antifungal activity against Cryptococcus neoformans KCCM 50564. Put shortly: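 Growth inhibition measured as MIC by twofold broth dilution in modified Sabouraud dextrose broth. Inoculum near 1 × 10⁵ cells/mL. Final agent concentrations spanned 0.2 to 100. 5-Fluorocytosine was run as standard.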

The next experiment concerns Candida albicans. Description: Antifungal activity against Candida albicans KCCM 50235. Put shortly: as §1
A further experiment concerns Candida tropicalis. The experiment can be described thus: Antifungal activity against Candida tropicalis KCCM 50662. Put shortly:
as §1

Turning to `COC(=O)C(C#N)C1=C(Sc2cccc(C)c2)C(=O)C(C)=C(C)C1=O` (stereo not given), the MIC (commonly the lowest concentration that inhibits growth of the organism) in the experiment on Aspergillus niger is above 50 µg/mL; against Pichia kudriavzevii it was 1.6 µg/mL (≈ 4.5 µM); against Cryptococcus neoformans, 50 µg/mL (≈ 141 µM); against Candida albicans, above 50 µg/mL; in the experiment on Candida tropicalis, above 50 µg/mL.

`COC(=O)c1c(N)nnc2c(C)c(C)c(O)c(Sc3ccccc3)c12`: the minimal inhibitory concentration (MIC) in the experiment on Aspergillus niger is 12.5 µg/mL (≈ 35.2 µM); against Pichia kudriavzevii, 6.3 µg/mL (≈ 17.7 µM); against Cryptococcus neoformans it was 1.6 µg/mL (≈ 4.5 µM); against Candida albicans it was above 50 µg/mL; in the experiment on Candida tropicalis, 25 µg/mL (≈ 70.3 µM).

Consider `COC(=O)C(C#N)C1=C(Cl)C(=O)C(C)=C(C)C1=O` (stereo not given), for which the MIC came out at 25 µg/mL (≈ 93.4 µM) with Aspergillus niger; 25 µg/mL (≈ 93.4 µM) in the experiment with Pichia kudriavzevii; 6.3 µg/mL (≈ 23.5 µM) against Cryptococcus neoformans; 50 µg/mL (≈ 187 µM) in the experiment with Candida albicans; 50 µg/mL (≈ 187 µM) with Candida tropicalis.

For the compound `COC(=O)c1c(N)nnc2c(C)c(C)c(O)c(Sc3ccc(C)c(C)c3)c12`, the MIC against Aspergillus niger was 12.5 µg/mL (≈ 32.6 µM); in the experiment on Pichia kudriavzevii, 3.2 µg/mL (≈ 8.34 µM); in the experiment on Cryptococcus neoformans it was 1.6 µg/mL (≈ 4.17 µM); in the experiment on Candida albicans, above 50 µg/mL; in the experiment with Candida tropicalis, 25 µg/mL (≈ 65.2 µM).

As for `COC(=O)C(C#N)C1=C(Sc2ccc(C)cc2)C(=O)C(C)=C(C)C1=O` (stereo not given), the MIC was above 50 µg/mL with Aspergillus niger; 50 µg/mL (≈ 141 µM) against Pichia kudriavzevii; 50 µg/mL (≈ 141 µM) in the experiment on Cryptococcus neoformans; above 50 µg/mL in the experiment with Candida albicans; above 50 µg/mL in the experiment on Candida tropicalis.

For the compound `COC(=O)c1c(N)nnc2c(C)c(C)c(O)c(Sc3cccc(F)c3)c12`, the MIC is 1.6 µg/mL (≈ 4.28 µM) with Aspergillus niger; 25 µg/mL (≈ 67 µM) against Pichia kudriavzevii; 6.3 µg/mL (≈ 16.9 µM) against Cryptococcus neoformans; above 50 µg/mL against Candida albicans; 50 µg/mL (≈ 134 µM) with Candida tropicalis.

With `COC(=O)c1c(N)nnc2c(C)c(C)c(O)c(Cl)c12`, the MIC in the experiment with Aspergillus niger is 6.3 µg/mL (≈ 22.4 µM); against Pichia kudriavzevii, 25 µg/mL (≈ 88.7 µM); in the experiment with Cryptococcus neoformans it was 25 µg/mL (≈ 88.7 µM); against Candida albicans, above 50 µg/mL; with Candida tropicalis, 50 µg/mL (≈ 177 µM).

With `COC(=O)C(C#N)C1=C(Sc2ccccc2)C(=O)C(C)=C(C)C1=O` (stereo not given), the MIC is 50 µg/mL (≈ 146 µM) with Aspergillus niger; 50 µg/mL (≈ 146 µM) against Pichia kudriavzevii; 12.5 µg/mL (≈ 36.6 µM) with Cryptococcus neoformans; 50 µg/mL (≈ 146 µM) against Candida albicans; 50 µg/mL (≈ 146 µM) in the experiment with Candida tropicalis.

Take `COC(=O)c1c(N)nnc2c(C)c(C)c(O)c(Sc3ccc(C)cc3)c12`: the MIC with Aspergillus niger was 25 µg/mL (≈ 67.7 µM); with Pichia kudriavzevii, 3.2 µg/mL (≈ 8.66 µM); in the experiment on Cryptococcus neoformans, 6.3 µg/mL (≈ 17.1 µM); in the experiment on Candida albicans, above 50 µg/mL; against Candida tropicalis, 25 µg/mL (≈ 67.7 µM).

With `Nc1nc(=O)[nH]cc1F` [FLUCYTOSINE], the MIC came to 12.5 µg/mL (≈ 96.8 µM) in the experiment with Aspergillus niger; 6.3 µg/mL (≈ 48.8 µM) with Pichia kudriavzevii; 12.5 µg/mL (≈ 96.8 µM) against Cryptococcus neoformans; 6.3 µg/mL (≈ 48.8 µM) against Candida albicans; 12.5 µg/mL (≈ 96.8 µM) in the experiment with Candida tropicalis.

With `COC(=O)C(C#N)C1=C(Sc2cccc(F)c2)C(=O)C(C)=C(C)C1=O` (stereo not given), the minimum inhibitory concentration (MIC) came out at 50 µg/mL (≈ 139 µM) against Aspergillus niger; 25 µg/mL (≈ 69.6 µM) against Pichia kudriavzevii; 50 µg/mL (≈ 139 µM) in the experiment on Cryptococcus neoformans; 50 µg/mL (≈ 139 µM) against Candida albicans; 50 µg/mL (≈ 139 µM) in the experiment on Candida tropicalis.

As to `COC(=O)C(C#N)C1=C(Sc2ccc(C)c(C)c2)C(=O)C(C)=C(C)C1=O` (stereo not given), the minimal inhibitory concentration (MIC) with Aspergillus niger was 50 µg/mL (≈ 135 µM); in the experiment with Pichia kudriavzevii, above 50 µg/mL; with Cryptococcus neoformans it was above 50 µg/mL; in the experiment on Candida albicans, 50 µg/mL (≈ 135 µM); against Candida tropicalis, 50 µg/mL (≈ 135 µM).

In the case of `COC(=O)c1c(N)nnc2c(C)c(C)c(O)c(Sc3cccc(C)c3)c12`, the minimum inhibitory concentration (MIC) was above 50 µg/mL with Aspergillus niger; above 50 µg/mL against Pichia kudriavzevii; 1.6 µg/mL (≈ 4.33 µM) against Cryptococcus neoformans; above 50 µg/mL against Candida albicans; above 50 µg/mL in the experiment with Candida tropicalis.
